For 1 molecule, bioavailability, Activity and inhibition results are on record in ChEMBL document CHEMBL4414663, “Pyrazole-4-Carboxamide (YW2065): A Therapeutic Candidate for Colorectal Cancer via Dual Activities of Wnt/β-Catenin Signaling Inhibition and AMP-Activated Protein Kinase (AMPK) Activation” (J Med Chem, 2019).

Data set [1] is described as follows: Oral bioavailability in C57BL/6J mouse at 5 mg/kg by UPLC-MS analysis. It counts as ADME, organism-based. The conditions noted are these: in vivo. The essentials:
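Male C57BL/6J mice, 2–3 months old, 23–26 g. Single 5 mg/kg dose in 5% Kolliphor in saline, IV (n = 3) or oral gavage (n = 5). Tail-vein blood taken at 0.25, 0.5, 1, 4, 8 and 12 h and centrifuged to plasma. Analysed by LC-MS/MS (QTRAP 4000, C18 column); parameters from non-compartmental analysis.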

For the next data set, the system named is SW-620. Nature of the data set: Induction of apoptosis in human SW620 cells assessed as late apoptotic cells level at 3 uM incubated for 48 hrs by AAD-7 and FITC-annexin-V staining based flow cytometry (reference value: 7.6%). Type of data set: functional. (In general: In flow cytometry, cells or beads pass a laser one at a time.)
Data set [2] has as its target Proto-oncogene tyrosine-protein kinase Src (Homo sapiens) (UniProt P12931). Nature of the data set: Inhibition of SRC (unknown origin) at 1000 nM relative to control. The essentials:
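Single-concentration screen at 1000 nM against a 273-kinase panel, reported as percent inhibition.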

Another data set is filed under the species Homo sapiens. Nature of the data set: Inhibition of Wnt/beta-Catenin signaling (unknown origin) expressed in recombinant human Wnt-3a-induced Wnt-HEK293 cells assessed as increase in beta-catenin degradation at 1 uM by Western blot analysis. Type of data set: cell-based. Background: Immunoblotting shows a protein as a band on a membrane.

Active and inactive are the calls of the source. The calls are words filed in the database; no cut-off is given here.

Chain of Proto-oncogene tyrosine-protein kinase Src (Homo sapiens) (P12931 2-536 limits assumed): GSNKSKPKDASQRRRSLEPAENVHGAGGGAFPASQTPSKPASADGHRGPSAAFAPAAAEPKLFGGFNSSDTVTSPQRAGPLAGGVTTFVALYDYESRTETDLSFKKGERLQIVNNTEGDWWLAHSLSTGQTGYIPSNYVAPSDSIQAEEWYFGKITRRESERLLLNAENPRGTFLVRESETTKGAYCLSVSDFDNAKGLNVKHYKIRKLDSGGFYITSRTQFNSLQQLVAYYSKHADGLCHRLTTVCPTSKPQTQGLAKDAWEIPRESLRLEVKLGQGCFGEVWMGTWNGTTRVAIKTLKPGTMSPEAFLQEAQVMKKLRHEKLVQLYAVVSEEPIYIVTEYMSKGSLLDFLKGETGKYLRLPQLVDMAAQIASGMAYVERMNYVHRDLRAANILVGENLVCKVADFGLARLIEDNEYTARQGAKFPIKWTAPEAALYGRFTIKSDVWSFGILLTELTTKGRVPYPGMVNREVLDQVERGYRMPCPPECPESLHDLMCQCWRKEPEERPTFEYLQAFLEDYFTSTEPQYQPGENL

Take `Cc1c(C(=O)Nc2ccc3ccccc3n2)cnn1-c1ccccc1Br`: the bioavailability – broadly, the share of a dose that reaches the circulation, judged against a reference dose that is usually intravenous – in data set [1] stood at 22.9%. In addition, the Activity with SW-620 worked out at 19.2%. Besides, the inhibition result (in data set [2]; in the data set listed under Homo sapiens) was “Active” throughout.
